# In ChEMBL document CHEMBL3992522, “Antileishmanial Activity of Pyrazolopyridine Derivatives and Their Potential as an Adjunct Therapy with Miltefosine” (J Med Chem, 2017):
# Calls of active or inactive are those of the source. The rule behind the calls is not given here.
# Columns and labels:
# [1] = system: Mus musculus; experiment: Increase in iNOS mRNA expression level in Balb/c mouse splenocytes infected with Leishmania donovani amastigote forms at 25 mg/kg, ip cotreated with 5 mg/kg, po miltefosine for 5 consecutive days measured on day 4 post last treatment by RT-PCR assay relative to control; format: functional
# Procedure, shortened: (§1)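 Infected BALB/c mice dosed for 5 consecutive days (test compound i.p. in 8% DMSO, miltefosine oral), n = 5 per group; splenocytes taken day 4 and day 7 post-treatment. Total RNA extracted and iNOS mRNA quantified by real-time PCR, normalized to mouse β-actin, expressed as fold change over uninfected controls.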
# [2] = system: Leishmania donovani; experiment: Antileishmanial activity against Leishmania donovani MHOM/IN/80/DD8 promastigote forms harboring luciferase gene at 50 uM up to 72 hrs by MTT assay relative to control; format: functional; conditions: MHOM/IN/80/DD8, 72 h
# [3] = system: Leishmania donovani; experiment: Induction of mitochondrial membrane potential loss in Leishmania donovani MHOM/IN/80/DD8 promastigote forms at 50 uM after 12 hrs by JC-1 staining based flow cytometry (reference value: 5.02%); format: functional
# [4] = system: Mus musculus; experiment: Increase in iNOS mRNA expression level in Balb/c mouse splenocytes infected with Leishmania donovani amastigote forms at 25 mg/kg, ip for 5 consecutive days measured on day 7 post last treatment by RT-PCR assay relative to control; format: functional; procedure, shortened: as §1
# [5] = system: Leishmania donovani; experiment: Induction of apoptosis in Leishmania donovani MHOM/IN/80/DD8 promastigote forms assessed as early apoptotic cells at IC50 after 48 hrs by Annexin V-FITC/propidium iodide staining based flow cytometry (reference value: 7.41%); format: functional
# [6] = system: Mus musculus; experiment: Decrease in IL-10 level in Balb/c mouse splenocytes infected with Leishmania donovani amastigote forms at 25 mg/kg, ip co-treated with 5 mg/kg, po miltefosine administered for 5 consecutive days measured on day 7 post last treatment by sandwich ELISA relative to control; format: functional
# Procedure, shortened: (§2)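 Splenocytes (2×10^6) from treated infected BALB/c mice taken on day 4 or 7 post-treatment. Cultured in phenol-red-free RPMI 1640 with 5 μg/mL soluble L. donovani antigen for 72 h at 37 °C, 5% CO2. Supernatant cytokines measured by sandwich ELISA against a standard curve. Mean ± SD, n = 5 mice per group, three independent experiments.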
# [7] = system: Leishmania donovani; experiment: Antileishmanial activity against Leishmania donovani MHOM/IN/80/DD8 amastigote forms harboring luciferase gene infected in mouse J774 cells after 72 hrs by Steady-Glo reagent based two fold dilution assay; format: functional; conditions: MHOM/IN/80/DD8, 72 h
# Procedure, shortened: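 Promastigotes or J774-resident amastigotes treated 72 h with six two-fold dilutions from 200 µM down to 6.25 µM. Luciferase RLU fitted by four-parameter Hill non-linear regression to derive the […] inhibitory concentration (MIC).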
# [8] = system: Leishmania donovani; experiment: Antileishmanial activity against Leishmania donovani MHOM/IN/80/DD8 amastigote forms harboring luciferase gene infected in mouse J774 cells after 72 hrs by Steady-Glo reagent based luminescence assay; format: functional, cell-based; conditions: MHOM/IN/80/DD8, J774, 72 h
# [9] = Cmax in Swiss mouse at 50 mg/kg, po by LC-MS/MS analysis; format: ADME, organism-based; parameters: dose 50 mg/kg, route oral; conditions: in vivo
# [10] = Selectivity index, ratio of CC50 for African green monkey Vero cells to IC50 for Leishmania donovani MHOM/IN/80/DD8 amastigote forms infected in mouse J774 cells; format: toxicity, cell-based; conditions: read-out: Ratio CC50/IC50
# Procedure, shortened: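 CC50: Vero or J774 cells (1×10^5/well) exposed 72 h to seven two-fold dilutions, 500–7.81 μM; MTT 2 h at 37 °C, formazan in DMSO read at 540 nm. IC50: luciferase-expressing Dd8 amastigotes in J774 macrophages (1:8), 72 h, luminescence, four-parameter Hill fit. SI = CC50/IC50, IC50 mean of three experiments.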
# [11] = system: Mus musculus; experiment: Decrease in TGFbeta level in Balb/c mouse splenocytes infected with Leishmania donovani amastigote forms at 25 mg/kg, ip co-treated with 5 mg/kg, po miltefosine administered for 5 consecutive days measured on day 7 post last treatment by sandwich ELISA relative to control; format: functional; procedure, shortened: as §2
# [12] = system: Leishmania donovani; experiment: Antileishmanial activity against Leishmania donovani amastigote forms infected in Balb/c mouse assessed as inhibition of parasitic burden in spleen at 25 mg/kg, ip administered for 5 consecutive days measured on day 7 post last treatment by Giemsa staining based assay relative to control; conditions: 168 h
# [13] = system: Leishmania donovani; experiment: (§3) Antileishmanial activity against Leishmania donovani amastigote forms infected in Balb/c mouse assessed as inhibition of parasitic burden in spleen at 50 mg/kg, ip administered for 5 consecutive days measured up to 7 weeks post treatment by Giemsa staining based assay; format: functional, organism-based
# [14] = system: Leishmania donovani; experiment: as §3, with “25” for “50”, “ip co-treated with 5 mg/kg, po miltefosine” for “ip”, “on day 4 and” for “up to”, “7” for “7 weeks”, “post last” for “post”, “assay relative to control” for “assay”; format: functional
# Procedure, shortened: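 Combination study with seven groups of 5 infected BALB/c mice, including vehicle (8% DMSO i.p.), infected untreated and miltefosine-alone groups. Treatment daily for 5 days, test compound i.p. and miltefosine orally. Mice killed on days 4 and 7 post-treatment; liver and spleen parasite load counted on Giemsa-stained stamp smears and expressed as LDU relative to infected untreated mice. Mean ± SD, n = 5, three independent experiments.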
# [15] = system: Leishmania donovani; experiment: Antileishmanial activity against Leishmania donovani MHOM/IN/80/DD8 promastigote forms harboring luciferase gene after 72 hrs by Steady-Glo reagent based luminescence assay; format: functional; conditions: MHOM/IN/80/DD8, 72 h
# Procedure, shortened: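 Exponential-phase Dd8-Luc promastigotes at 1×10^6/mL in M199 with 10% FBS, 24 °C, given 50 and 25 µM for 72 h. Vehicle 0.1% DMSO. Steady-Glo added 1:1, luminescence (RLU) read. IC50 from four-parameter Hill regression, derived only where inhibition exceeded 90%. Means of at least three independent experiments.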
# [16] = system: Leishmania donovani; experiment: Antileishmanial activity against Leishmania donovani MHOM/IN/80/DD8 amastigote forms harboring luciferase gene infected in mouse J774 cells at 6.25 to 12.5 uM up to 4 days by Steady-Glo reagent based luminescence assay; format: functional, cell-based
# Procedure, shortened: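 Infected J774 macrophages held at 37 °C with two-fold dilutions from 200 to 6.25 µM. Intracellular amastigote growth followed by luciferase activity in lysed macrophages, expressed as RLU, over time. Three independent experiments.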
# [17] = system: Leishmania donovani; experiment: Antileishmanial activity against Leishmania donovani MHOM/IN/80/DD8 amastigote forms harboring luciferase gene infected in mouse J774 cells at 25 uM after 72 hrs by Steady-Glo reagent based luminescence assay relative to control; format: functional; conditions: MHOM/IN/80/DD8, J774, 72 h, read-out: GI
# Procedure, shortened: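 Stationary-phase luciferase-expressing Dd8 promastigotes infected into J774 macrophages (4×10^4/mL seeded, 24 h, 37 °C, 5% CO2) at 1:8 macrophage:parasite for 24 h. Non-internalised parasites washed off. Compounds added at 50 and 25 µM in RPMI/10% FBS for 72 h. Lysis with Steady-Glo luciferin reagent plus PBS, luminescence read. Inhibition relative to untreated infected controls.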
# [18] = system: Mus musculus; experiment: Restoration of T cell proliferation in Balb/c mouse splenocytes infected with Leishmania donovani amastigote forms at <25 mg/kg, ip administered for 5 consecutive days measured on day 4 and 7 post last treatment followed by soluble Leishmania donovani promastigote antigen-stimulation for 72 hrs by MTT assay relative to control
smiles,measurement,setting,value
COc1ccc(C2C3=C(CCC3=O)Nc3c2c(-c2c[nH]c4ccccc24)nn3-c2ccc(Cl)c(Cl)c2)cc1OC (stereo not drawn),fold change (FC),[1],11.8
same,inhibition at 50 µM,[2],> 95%
same,Activity,[3],32.9%
same,fold change (FC),[4],3.3
same,Activity,[5],17.2%
same,inhibition (INH),[6],94%
same,MIC,[7],50 µM
same,IC50,[8],4.05 µM
same,Cmax,[9],4.88 µM
same,selectivity ratio,[10],108
same,inhibition (INH),[11],93%
same,inhibition in vivo at 25 mg/kg,[12],> 59%
same,inhibition,[13],Active
same,inhibition (INH),[14],>97%
same,IC50,[15],7.19 µM
same,Activity,[16],Active
same,inhibition of growth at 25 µM,[17],96.8%
same,fold change (FC),[18],2.2 - 3.4
